Test results taken from the M2OR odorant receptor database.

Experiments:
Details in all cases: stereoisomer not certain
[1] = target: T1, UniProt Q8VGC6
T1 sequence (whole entry): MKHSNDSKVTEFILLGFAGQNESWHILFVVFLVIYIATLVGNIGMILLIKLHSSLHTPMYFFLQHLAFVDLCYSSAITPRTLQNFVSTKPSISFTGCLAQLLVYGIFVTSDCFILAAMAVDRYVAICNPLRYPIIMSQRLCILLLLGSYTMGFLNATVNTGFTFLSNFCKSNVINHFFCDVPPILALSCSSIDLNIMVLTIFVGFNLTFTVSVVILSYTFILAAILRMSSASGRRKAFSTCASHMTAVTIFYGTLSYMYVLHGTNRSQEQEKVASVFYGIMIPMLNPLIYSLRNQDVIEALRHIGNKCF
In short: (§1)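 Each entry records the cell line, G-protein, co-transfected protein and tags used. Methods varied with the source, often transient luciferase assays in mammalian cell lines. A receptor–molecule pair is called responsive (active) if the original authors judged its signal statistically different from baseline and non-responsive (inactive) otherwise.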

[2] = target: T2, UniProt Q8VGD7
T2 sequence (whole entry): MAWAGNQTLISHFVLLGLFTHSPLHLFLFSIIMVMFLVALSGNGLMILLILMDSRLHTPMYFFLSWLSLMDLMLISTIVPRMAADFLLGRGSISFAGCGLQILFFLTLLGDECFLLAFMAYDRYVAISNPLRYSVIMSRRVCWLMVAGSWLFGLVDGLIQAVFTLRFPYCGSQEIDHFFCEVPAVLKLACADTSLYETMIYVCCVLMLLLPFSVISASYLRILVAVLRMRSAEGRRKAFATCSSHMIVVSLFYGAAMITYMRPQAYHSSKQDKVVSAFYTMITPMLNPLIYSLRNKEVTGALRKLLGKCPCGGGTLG
In short: as §1

[3] = target: T3, UniProt Q8VGH1
T3 sequence (whole entry): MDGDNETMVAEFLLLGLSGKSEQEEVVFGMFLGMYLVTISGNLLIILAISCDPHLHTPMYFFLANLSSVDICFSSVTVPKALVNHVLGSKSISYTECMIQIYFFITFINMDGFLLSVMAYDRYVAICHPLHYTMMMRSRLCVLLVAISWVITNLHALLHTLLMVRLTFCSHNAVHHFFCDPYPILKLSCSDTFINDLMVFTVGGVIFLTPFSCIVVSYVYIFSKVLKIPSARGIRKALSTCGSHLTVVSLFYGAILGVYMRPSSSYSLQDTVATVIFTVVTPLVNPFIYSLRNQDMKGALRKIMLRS
In short: as §1

[4] = target: T4, UniProt Q8VGJ1
T4 sequence (whole entry): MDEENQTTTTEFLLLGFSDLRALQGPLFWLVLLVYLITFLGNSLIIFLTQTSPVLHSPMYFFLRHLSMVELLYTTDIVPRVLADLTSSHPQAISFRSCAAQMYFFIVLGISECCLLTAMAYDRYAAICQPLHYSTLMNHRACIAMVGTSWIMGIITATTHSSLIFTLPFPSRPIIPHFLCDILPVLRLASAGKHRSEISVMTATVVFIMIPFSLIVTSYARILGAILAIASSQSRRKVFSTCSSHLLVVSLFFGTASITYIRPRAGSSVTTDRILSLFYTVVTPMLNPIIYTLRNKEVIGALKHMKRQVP
In short: as §1

[5] = target: T5, UniProt Q8VGJ3
T5 sequence (whole entry): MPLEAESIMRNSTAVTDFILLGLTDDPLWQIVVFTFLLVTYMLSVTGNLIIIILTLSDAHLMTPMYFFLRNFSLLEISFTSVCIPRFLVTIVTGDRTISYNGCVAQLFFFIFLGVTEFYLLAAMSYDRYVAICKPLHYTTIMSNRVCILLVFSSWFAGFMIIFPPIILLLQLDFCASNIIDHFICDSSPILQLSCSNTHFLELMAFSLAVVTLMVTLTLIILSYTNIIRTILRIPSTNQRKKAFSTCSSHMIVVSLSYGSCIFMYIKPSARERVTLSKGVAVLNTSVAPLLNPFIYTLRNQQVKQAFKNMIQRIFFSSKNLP
In short: as §1

[6] = target: T6, UniProt Q8VGJ5
T6 sequence (whole entry): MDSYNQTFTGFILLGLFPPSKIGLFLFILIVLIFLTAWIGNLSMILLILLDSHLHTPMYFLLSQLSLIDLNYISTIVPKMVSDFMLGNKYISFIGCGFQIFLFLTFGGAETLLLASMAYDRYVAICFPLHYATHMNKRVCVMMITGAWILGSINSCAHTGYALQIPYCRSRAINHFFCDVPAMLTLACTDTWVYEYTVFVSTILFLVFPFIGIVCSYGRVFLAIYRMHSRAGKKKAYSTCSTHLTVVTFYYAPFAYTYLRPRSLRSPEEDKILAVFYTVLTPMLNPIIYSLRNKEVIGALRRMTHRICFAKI
In short: as §1

[7] = target: T7, UniProt Q8VGL0
T7 sequence (whole entry): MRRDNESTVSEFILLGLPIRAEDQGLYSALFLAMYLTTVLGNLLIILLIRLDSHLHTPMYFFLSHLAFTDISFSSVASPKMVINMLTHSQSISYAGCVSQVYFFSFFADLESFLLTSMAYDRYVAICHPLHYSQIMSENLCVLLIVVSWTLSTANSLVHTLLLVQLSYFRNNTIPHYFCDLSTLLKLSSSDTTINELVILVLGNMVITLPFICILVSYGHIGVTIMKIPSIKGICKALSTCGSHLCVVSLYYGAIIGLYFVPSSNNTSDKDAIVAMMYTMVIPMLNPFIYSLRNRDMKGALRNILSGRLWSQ
In short: as §1

[8] = target: T8, UniProt Q8VGL7
T8 sequence (whole entry): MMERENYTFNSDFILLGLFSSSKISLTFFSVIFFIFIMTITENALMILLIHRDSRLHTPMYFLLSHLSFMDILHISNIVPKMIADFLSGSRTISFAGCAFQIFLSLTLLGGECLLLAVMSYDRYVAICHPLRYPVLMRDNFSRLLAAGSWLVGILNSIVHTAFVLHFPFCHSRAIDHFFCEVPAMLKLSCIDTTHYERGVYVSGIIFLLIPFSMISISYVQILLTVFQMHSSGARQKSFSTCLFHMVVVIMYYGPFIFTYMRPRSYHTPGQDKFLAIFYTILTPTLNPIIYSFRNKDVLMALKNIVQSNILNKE
In short: as §1

[9] = target: T9, UniProt Q8VGM2
T9 sequence (whole entry): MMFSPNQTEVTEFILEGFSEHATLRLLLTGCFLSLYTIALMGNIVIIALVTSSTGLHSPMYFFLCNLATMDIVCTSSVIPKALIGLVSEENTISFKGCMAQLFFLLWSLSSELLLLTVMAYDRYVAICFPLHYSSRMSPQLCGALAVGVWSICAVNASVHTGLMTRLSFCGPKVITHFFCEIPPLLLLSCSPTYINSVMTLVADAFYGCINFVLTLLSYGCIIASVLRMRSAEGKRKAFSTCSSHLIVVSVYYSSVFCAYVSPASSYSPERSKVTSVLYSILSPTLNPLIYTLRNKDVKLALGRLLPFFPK
In short: as §1

[10] = target: T10, UniProt Q8VGP6
T10 sequence (whole entry): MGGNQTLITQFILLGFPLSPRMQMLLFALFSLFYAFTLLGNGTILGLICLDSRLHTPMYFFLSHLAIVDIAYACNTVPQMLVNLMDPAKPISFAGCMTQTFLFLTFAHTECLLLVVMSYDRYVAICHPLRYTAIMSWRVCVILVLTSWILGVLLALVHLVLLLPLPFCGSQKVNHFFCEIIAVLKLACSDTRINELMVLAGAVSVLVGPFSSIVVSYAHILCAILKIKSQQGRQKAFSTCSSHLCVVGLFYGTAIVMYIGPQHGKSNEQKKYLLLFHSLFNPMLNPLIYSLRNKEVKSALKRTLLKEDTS
In short: as §1

[11] = target: T11, UniProt Q8VGQ3
T11 sequence (whole entry): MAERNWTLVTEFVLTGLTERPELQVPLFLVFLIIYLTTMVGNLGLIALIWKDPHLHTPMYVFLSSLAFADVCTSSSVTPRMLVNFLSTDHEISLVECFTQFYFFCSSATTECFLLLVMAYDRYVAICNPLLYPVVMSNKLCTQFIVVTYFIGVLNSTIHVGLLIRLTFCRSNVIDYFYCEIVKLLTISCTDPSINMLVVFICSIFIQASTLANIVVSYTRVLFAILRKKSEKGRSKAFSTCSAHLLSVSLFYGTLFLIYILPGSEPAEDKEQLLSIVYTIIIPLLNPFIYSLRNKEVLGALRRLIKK
In short: as §1

[12] = target: T12, UniProt Q8VGT4
T12 sequence (whole entry): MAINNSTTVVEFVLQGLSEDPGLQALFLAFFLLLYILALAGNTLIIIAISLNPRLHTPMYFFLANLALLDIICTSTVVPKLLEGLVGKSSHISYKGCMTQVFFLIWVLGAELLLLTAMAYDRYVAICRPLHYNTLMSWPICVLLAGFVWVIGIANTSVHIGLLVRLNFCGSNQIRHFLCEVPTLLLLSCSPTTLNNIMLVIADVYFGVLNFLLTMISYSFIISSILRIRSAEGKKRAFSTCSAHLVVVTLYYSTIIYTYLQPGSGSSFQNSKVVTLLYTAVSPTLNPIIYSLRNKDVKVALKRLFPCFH
In short: as §1

[13] = target: T13, UniProt Q8VGU3
T13 sequence (whole entry): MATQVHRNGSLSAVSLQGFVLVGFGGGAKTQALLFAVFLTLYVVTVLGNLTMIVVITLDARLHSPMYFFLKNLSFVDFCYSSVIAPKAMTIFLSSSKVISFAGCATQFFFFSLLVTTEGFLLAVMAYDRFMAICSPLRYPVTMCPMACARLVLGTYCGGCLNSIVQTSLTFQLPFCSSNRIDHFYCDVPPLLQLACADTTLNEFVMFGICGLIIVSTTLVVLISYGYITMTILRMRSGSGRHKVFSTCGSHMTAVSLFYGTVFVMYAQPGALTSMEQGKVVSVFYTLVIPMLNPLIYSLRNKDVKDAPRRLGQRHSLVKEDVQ
In short: as §1

[14] = target: T14, UniProt Q8VGV1
T14 sequence (whole entry): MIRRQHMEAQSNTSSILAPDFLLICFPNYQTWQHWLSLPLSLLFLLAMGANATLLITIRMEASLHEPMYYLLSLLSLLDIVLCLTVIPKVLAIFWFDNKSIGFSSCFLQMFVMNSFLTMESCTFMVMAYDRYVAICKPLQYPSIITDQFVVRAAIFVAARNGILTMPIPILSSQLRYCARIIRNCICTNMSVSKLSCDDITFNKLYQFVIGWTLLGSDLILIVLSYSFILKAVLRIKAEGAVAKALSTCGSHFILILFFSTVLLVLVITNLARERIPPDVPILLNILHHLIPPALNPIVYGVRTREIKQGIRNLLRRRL
In short: as §1

[15] = target: T15, UniProt Q8VGV7
T15 sequence (whole entry): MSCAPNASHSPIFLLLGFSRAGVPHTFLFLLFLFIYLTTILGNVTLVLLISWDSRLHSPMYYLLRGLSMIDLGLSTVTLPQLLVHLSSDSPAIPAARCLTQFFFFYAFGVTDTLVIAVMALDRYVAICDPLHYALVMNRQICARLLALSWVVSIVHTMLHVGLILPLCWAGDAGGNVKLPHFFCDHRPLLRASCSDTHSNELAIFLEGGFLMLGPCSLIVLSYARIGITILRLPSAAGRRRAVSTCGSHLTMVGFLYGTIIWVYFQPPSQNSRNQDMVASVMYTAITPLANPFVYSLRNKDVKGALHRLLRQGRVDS
In short: as §1

[16] = target: T16, UniProt Q8VGW5
T16 sequence (whole entry): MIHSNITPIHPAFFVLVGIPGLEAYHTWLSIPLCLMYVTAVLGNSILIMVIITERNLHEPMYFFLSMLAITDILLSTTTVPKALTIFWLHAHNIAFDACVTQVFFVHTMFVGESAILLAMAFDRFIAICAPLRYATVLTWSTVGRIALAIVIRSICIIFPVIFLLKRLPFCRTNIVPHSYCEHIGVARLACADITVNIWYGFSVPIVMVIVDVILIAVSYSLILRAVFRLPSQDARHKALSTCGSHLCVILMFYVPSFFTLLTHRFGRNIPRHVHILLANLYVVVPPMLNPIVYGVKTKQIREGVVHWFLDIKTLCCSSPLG
In short: as §1

[17] = target: T17, UniProt Q8VGX3
T17 sequence (whole entry): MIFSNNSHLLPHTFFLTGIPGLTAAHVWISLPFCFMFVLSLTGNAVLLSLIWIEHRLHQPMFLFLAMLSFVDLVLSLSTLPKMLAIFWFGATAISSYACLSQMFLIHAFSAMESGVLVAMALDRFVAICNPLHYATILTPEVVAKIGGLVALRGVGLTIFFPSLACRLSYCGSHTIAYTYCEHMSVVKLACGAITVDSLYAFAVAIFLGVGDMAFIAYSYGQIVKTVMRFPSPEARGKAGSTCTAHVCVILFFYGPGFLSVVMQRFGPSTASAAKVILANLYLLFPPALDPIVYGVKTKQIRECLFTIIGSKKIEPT
In short: as §1

[18] = target: T18, UniProt Q8VGX5
T18 sequence (whole entry): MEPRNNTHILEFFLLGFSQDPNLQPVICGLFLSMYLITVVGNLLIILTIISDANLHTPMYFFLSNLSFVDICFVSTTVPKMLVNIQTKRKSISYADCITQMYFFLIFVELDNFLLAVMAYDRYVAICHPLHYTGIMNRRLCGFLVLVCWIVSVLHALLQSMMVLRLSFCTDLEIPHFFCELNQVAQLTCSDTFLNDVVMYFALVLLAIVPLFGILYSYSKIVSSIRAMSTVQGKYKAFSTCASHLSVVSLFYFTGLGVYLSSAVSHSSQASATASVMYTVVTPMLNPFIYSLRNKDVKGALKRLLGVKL
In short: as §1

SMILES	odorant receptor agonist call [1]	odorant receptor agonist call [2]	odorant receptor agonist call [3]	odorant receptor agonist call [4]	odorant receptor agonist call [5]	odorant receptor agonist call [6]	odorant receptor agonist call [7]	odorant receptor agonist call [8]	odorant receptor agonist call [9]	odorant receptor agonist call [10]	odorant receptor agonist call [11]	odorant receptor agonist call [12]	odorant receptor agonist call [13]	odorant receptor agonist call [14]	odorant receptor agonist call [15]	odorant receptor agonist call [16]	odorant receptor agonist call [17]	odorant receptor agonist call [18]
CC(C)C12CCC(C)(CC1)O2	inactive																	
CCCCCCO	inactive	inactive	inactive	inactive	inactive	inactive	inactive	inactive	inactive	inactive	inactive	inactive	inactive	inactive	inactive	inactive	inactive	inactive
CCC=O	inactive																	
CCCCC(=O)CC	active	inactive	inactive	inactive	inactive	active	inactive	inactive	inactive	inactive	inactive	inactive	inactive	inactive	inactive		inactive	inactive
C=C(C)C1CCC(C)C(=O)C1 (centres undefined)	active	inactive	inactive	inactive	inactive	active	active	inactive	inactive	inactive	active	inactive	inactive	inactive	inactive		inactive	active
CCCC(=O)OC	inactive																	
CCCCCCCCO	active	inactive	inactive	inactive	inactive	inactive	inactive	inactive	inactive	active	inactive	inactive	inactive	inactive	inactive	inactive	inactive	inactive
CC(C)CN	inactive																	
